*1 amine or outer side, *2 acyl side, *3 side chain or, on linkers, in order; H or OH if unused. Where a SMILES comes first, the peptide text is derived from it. Bridges are numbered along the chain shown (N, C = ends). Roman numbers before positions name the chains, in order. [ ]: non-standard residue; d: D form. Pro(4R-SH) = O=C([C@@H]1C[C@@H](S[*:3])CN1[*:1])[*:2]; Pro(4S-SH) = O=C([C@@H]1C[C@H](S[*:3])CN1[*:1])[*:2]; hCys = N[C@@H](CCS)C(=O)O; Orn = NCCC[C@H](N)C(=O)O; Sar = CNCC(=O)O
How the values were obtained:
[1] = molecular target: T1, Angiotensin II receptor (AT-1) type-1 (Rattus norvegicus, UniProt P29089+P25095); test: In vitro binding affinity to the angiotensin II receptor, type 1 in rat liver
T1 sequence (P29089 whole entry): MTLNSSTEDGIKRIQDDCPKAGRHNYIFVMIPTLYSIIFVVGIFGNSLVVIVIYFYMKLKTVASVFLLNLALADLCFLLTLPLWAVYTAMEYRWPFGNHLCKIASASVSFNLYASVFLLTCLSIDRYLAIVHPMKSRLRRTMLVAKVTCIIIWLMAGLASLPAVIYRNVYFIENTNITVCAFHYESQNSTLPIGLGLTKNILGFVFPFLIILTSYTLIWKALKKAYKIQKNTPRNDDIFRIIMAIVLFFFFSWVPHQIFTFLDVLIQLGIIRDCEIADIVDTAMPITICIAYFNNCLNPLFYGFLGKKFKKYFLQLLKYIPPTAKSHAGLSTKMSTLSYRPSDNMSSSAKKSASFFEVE
T1 sequence (P25095 whole entry): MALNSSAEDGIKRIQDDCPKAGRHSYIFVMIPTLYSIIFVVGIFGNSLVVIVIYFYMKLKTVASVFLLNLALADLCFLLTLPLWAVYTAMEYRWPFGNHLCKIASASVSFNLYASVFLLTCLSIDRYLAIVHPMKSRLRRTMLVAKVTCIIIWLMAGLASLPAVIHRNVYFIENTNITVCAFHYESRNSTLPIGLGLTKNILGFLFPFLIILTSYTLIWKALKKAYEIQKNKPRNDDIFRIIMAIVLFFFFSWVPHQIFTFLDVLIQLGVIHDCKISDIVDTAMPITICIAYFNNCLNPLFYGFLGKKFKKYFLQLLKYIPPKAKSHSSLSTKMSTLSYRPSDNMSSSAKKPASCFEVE
In short: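 Buffer: 50 mM NaH2PO4 pH 7.1 with 100 μM bacitracin, 0.2% BSA, 100 mM NaCl, 10 mM MgCl2, 1 mM EGTA. Incubated 1 h at 25 °C, then filtered, and filters counted. IC50 from weighted nonlinear regression to the mass action equation.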

[2] = species: Oryctolagus cuniculus; test: Agonist efficacy assessed from contractile responses on rabbit aorta (AT1); format: functional
In short: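 Rabbit thoracic aortic rings held in 20-mL baths of Krebs-bicarbonate at 37 °C, gassed with 5% CO2 in oxygen. Resting tension 4.0 g, 90-min equilibration. Peptides added cumulatively until maximal response. EC50 read graphically from the curves as the concentration giving 50% of maximal contraction.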

In the case of CNCC(=O)N[C@@H](CCCNC(=N)N)C(=O)N[C@H]1CCSSCC[C@@H](C(=O)N[C@@H](Cc2cnc[nH]2)C(=O)N2CCC[C@H]2C(=O)N[C@@H](Cc2ccccc2)C(=O)O)NC(=O)[C@H](Cc2ccc(O)cc2)NC1=O (H-[Sar]R[hCys]Y[hCys]HPF-OH; disulfide 3-5), the IC50 [1] is reported as 0.0013 µM.
In the case of CNCC(=O)N[C@@H](CCCN=C(N)N)C(=O)N[C@H]1CCSS[C@H]2C[C@@H](C(=O)N[C@@H](Cc3c[nH]cn3)C(=O)N3CCC[C@H]3C(=O)N[C@@H](Cc3ccccc3)C(=O)O)N(C2)C(=O)[C@H](Cc2ccc(O)cc2)NC1=O (H-[Sar]R[hCys]Y[Pro(4S-SH)]HPF-OH; disulfide 3-5), the IC50 [1] is reported as 0.11 µM and the EC50 [2] is reported as 0.69 µM.
With CNCC(=O)N[C@@H](CCCN=C(N)N)C(=O)N[C@H]1CSSC[C@@H](C(=O)N[C@@H](Cc2ccccc2)C(=O)O)NC(=O)[C@H](Cc2c[nH]cn2)NC(=O)[C@H](C(C)C)NC(=O)[C@H](Cc2ccc(O)cc2)NC1=O (H-[Sar]RCYVHCF-OH; disulfide 3-7) the IC50 [1] was 1.23 µM.
Compound CNCC(=O)N[C@@H](CCCN=C(N)N)C(=O)N[C@H](C(=O)N[C@@H](Cc1ccc(O)cc1)C(=O)N[C@H]1CSSC[C@@H](C(=O)O)NC(=O)[C@@H]2CCCN2C(=O)[C@H](Cc2c[nH]cn2)NC1=O)C(C)C (H-[Sar]RVYCHPC-OH; disulfide 5-8) has an IC50 [1] of 1.2 µM.
CC[C@H](C)[C@H](NC(=O)[C@H](Cc1ccc(O)cc1)NC(=O)[C@@H](NC(=O)[C@H](CCCNC(=N)N)NC(=O)[C@@H](N)CC(=O)O)C(C)C)C(=O)N[C@@H](Cc1cnc[nH]1)C(=O)N1CCC[C@H]1C(=O)N[C@@H](Cc1ccccc1)C(=O)O [ANGIOTENSIN II] was tested, and the EC50 [2] was 0.0025 µM.
CNCC(=O)N[C@@H](CCCN=C(N)N)C(=O)N1C[C@@H]2C[C@H]1C(=O)N[C@@H](Cc1ccc(O)cc1)C(=O)N[C@H](C(=O)N[C@@H](Cc1c[nH]cn1)C(=O)N1CCC[C@H]1C(=O)N[C@@H](Cc1ccccc1)C(=O)O)CCSS2 (H-[Sar]R[Pro(4S-SH)]Y[hCys]HPF-OH; disulfide 3-5) gave an IC50 [1] of 0.51 µM and an EC50 [2] of 0.44 µM.
With CNCC(=O)N[C@@H](CCCN=C(N)N)C(=O)N[C@H]1CC(=O)NCCC[C@@H](C(=O)N[C@@H](Cc2c[nH]cn2)C(=O)N2CCC[C@H]2C(=O)N[C@@H](Cc2ccccc2)C(=O)O)NC(=O)[C@H](Cc2ccc(O)cc2)NC1=O (H-[Sar]RDY[Orn]HPF-OH; lactam 3-5) the IC50 [1] was 0.683 µM.
CNCC(=O)N[C@@H](CCCN=C(N)N)C(=O)N1C[C@@H]2C[C@H]1C(=O)N[C@@H](Cc1ccc(O)cc1)C(=O)N[C@H](C(=O)N[C@@H](Cc1c[nH]cn1)C(=O)N1CCC[C@H]1C(=O)N[C@@H](Cc1ccccc1)C(=O)O)CSSC[C@H](C(=O)N[C@H](Cc1c[nH]cn1)C(=O)N1CCC[C@@H]1C(=O)N[C@H](Cc1ccccc1)C(=O)O)NC(=O)[C@@H](Cc1ccc(O)cc1)NC(=O)[C@H]1C[C@H](CN1C(=O)[C@@H](CCCN=C(N)N)NC(=O)CNC)SS2 was tested, and the IC50 [1] was 0.19 µM and the EC50 [2] was 0.46 µM.
CNCC(=O)N[C@@H](CCCN=C(N)N)C(=O)N[C@H]1CSSC[C@@H](C(=O)O)NC(=O)[C@@H]2CCCN2C(=O)[C@H](Cc2c[nH]cn2)NC(=O)[C@H](C(C)C)NC(=O)[C@H](Cc2ccc(O)cc2)NC1=O (H-[Sar]RCYVHPC-OH; disulfide 3-8) was tested, and the IC50 [1] was 0.52 µM.
CNCC(=O)N[C@@H](CCCN=C(N)N)C(=O)N[C@H]1CSS[C@H]2C[C@@H](C(=O)N[C@@H](Cc3c[nH]cn3)C(=O)N3CCC[C@H]3C(=O)N[C@@H](Cc3ccccc3)C(=O)O)N(C2)C(=O)[C@H](Cc2ccc(O)cc2)NC1=O (H-[Sar]RCY[Pro(4S-SH)]HPF-OH; disulfide 3-5) showed an IC50 [1] of 0.062 µM.
CNCC(=O)N[C@@H](CCCN=C(N)N)C(=O)N[C@H]1CSS[C@@H]2C[C@@H](C(=O)N[C@@H](Cc3c[nH]cn3)C(=O)N3CCC[C@H]3C(=O)N[C@@H](Cc3ccccc3)C(=O)O)N(C2)C(=O)[C@H](Cc2ccc(O)cc2)NC1=O (H-[Sar]RCY[Pro(4R-SH)]HPF-OH; disulfide 3-5) showed an IC50 [1] of 0.018 µM and an EC50 [2] of 0.16 µM.
CNCC(=O)N[C@@H](CCCN=C(N)N)C(=O)N[C@H]1CCSSCC[C@@H](C(=O)N[C@@H](Cc2c[nH]cn2)C(=O)N2CCC[C@H]2C(=O)N[C@@H](Cc2ccccc2)C(=O)O)NC(=O)[C@H](Cc2ccc(O)cc2)NC1=O (H-[Sar]R[hCys]Y[hCys]HPF-OH; disulfide 3-5) was tested, and the EC50 [2] was 0.0032 µM.
With CC[C@H](C)[C@H](NC(=O)[C@H](Cc1ccc(O)cc1)NC(=O)[C@@H](NC(=O)[C@@H](N)CCCN=C(N)N)C(C)C)C(=O)N[C@@H](Cc1c[nH]cn1)C(=O)N1CCC[C@H]1C(=O)N[C@@H](Cc1ccccc1)C(=O)O [ANGIOTENSIN III] the IC50 [1] was 0.00557 µM and the EC50 [2] was 0.032 µM.
Work on CNCC(=O)N[C@@H](CCCN=C(N)N)C(=O)N[C@H]1CSSC[C@@H](C(=O)N[C@@H](Cc2c[nH]cn2)C(=O)N2CCC[C@H]2C(=O)N[C@@H](Cc2ccccc2)C(=O)O)NC(=O)[C@H](Cc2ccc(O)cc2)NC(=O)[C@@H](NC(=O)[C@H](CCCN=C(N)N)NC(=O)CNC)CSSC[C@@H](C(=O)N[C@@H](Cc2c[nH]cn2)C(=O)N2CCC[C@H]2C(=O)N[C@@H](Cc2ccccc2)C(=O)O)NC(=O)[C@H](Cc2ccc(O)cc2)NC1=O (I: H-[Sar]RCYCHPF-OH / II: H-[Sar]RCYCHPF-OH; disulfide I:3-II:5, I:5-II:3) yielded an IC50 [1] of 0.028 µM.
In the case of H-DRVYIHPFHL-OH, the IC50 [1] is reported as 0.3 µM and the EC50 [2] is reported as > 10 µM.
For CNCC(=O)N[C@@H](CCCN=C(N)N)C(=O)N[C@H]1CC(=O)NCCCC[C@@H](C(=O)N[C@@H](Cc2c[nH]cn2)C(=O)N2CCC[C@H]2C(=O)N[C@@H](Cc2ccccc2)C(=O)O)NC(=O)[C@H](Cc2ccc(O)cc2)NC1=O (H-[Sar]RDYKHPF-OH; lactam 3-5), the IC50 [1] was 0.012 µM and the EC50 [2] was 0.053 µM.
CNCC(=O)N[C@@H](CCCN=C(N)N)C(=O)N1C[C@H]2C[C@H]1C(=O)N[C@@H](Cc1ccc(O)cc1)C(=O)N[C@H](C(=O)N[C@@H](Cc1c[nH]cn1)C(=O)N1CCC[C@H]1C(=O)N[C@@H](Cc1ccccc1)C(=O)O)CSS2 (H-[Sar]R[Pro(4R-SH)]YCHPF-OH; disulfide 3-5) was tested, and the IC50 [1] was 0.087 µM.
For CNCC(=O)N[C@@H](CCCN=C(N)N)C(=O)N[C@H]1CSSCC[C@@H](C(=O)N[C@@H](Cc2c[nH]cn2)C(=O)N2CCC[C@H]2C(=O)N[C@@H](Cc2ccccc2)C(=O)O)NC(=O)[C@H](Cc2ccc(O)cc2)NC1=O (H-[Sar]RCY[hCys]HPF-OH; disulfide 3-5), the IC50 [1] was 0.0026 µM.
For CNCC(=O)N[C@@H](CCCN=C(N)N)C(=O)N[C@H]1CCC(=O)NCCCC[C@@H](C(=O)N[C@@H](Cc2c[nH]cn2)C(=O)N2CCC[C@H]2C(=O)N[C@@H](Cc2ccccc2)C(=O)O)NC(=O)[C@H](Cc2ccc(O)cc2)NC1=O (H-[Sar]REYKHPF-OH; lactam 3-5), the IC50 [1] was 0.089 µM.
Work on CNCC(=O)N[C@@H](CCCN=C(N)N)C(=O)N[C@H]1CCSS[C@@H]2C[C@@H](C(=O)N[C@@H](Cc3c[nH]cn3)C(=O)N3CCC[C@H]3C(=O)N[C@@H](Cc3ccccc3)C(=O)O)N(C2)C(=O)[C@H](Cc2ccc(O)cc2)NC1=O (H-[Sar]R[hCys]Y[Pro(4R-SH)]HPF-OH; disulfide 3-5) yielded an IC50 [1] of 0.0013 µM and an EC50 [2] of 0.013 µM.
In the case of CNCC(=O)N[C@@H](CCCN=C(N)N)C(=O)N[C@H]1CSSC[C@@H](C(=O)N[C@@H](Cc2c[nH]cn2)C(=O)N2CCC[C@H]2C(=O)N[C@@H](Cc2ccccc2)C(=O)O)NC(=O)[C@H](Cc2ccc(O)cc2)NC1=O (H-[Sar]RCYCHPF-OH; disulfide 3-5), the IC50 [1] is reported as 0.0076 µM.
